Calls of active or inactive are those of the source. The rule behind the calls is not given here. Residues, ends and D or L forms follow the SMILES beside them.
Legend:
[1] = molecular target: Heat shock protein HSP 90-beta (Homo sapiens) (UniProt P08238); assay: Inhibition of Hsp90 (unknown origin) at 50 uM preincubated for 1 hr followed by denatured luciferase addition measured at 30 mins by bright glo luciferase refolding assay in presence of Hsp70/Hsp40/HOP relative to control
Summary of the method: (§1)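 Pure-protein refolding: heat-denatured firefly luciferase incubated with 0.5μM hsp90, 1μM hsp70, 0.2μM hsp40 and 0.1μM HOP; compound at 50μM; luciferase activity followed over time, expressed versus control; n=3, mean±SEM.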

[2] = molecular target: Heat shock protein HSP 90-beta (Homo sapiens) (UniProt P08238); assay: Inhibition of Hsp90 (unknown origin) at 50 uM preincubated for 1 hr followed by denatured luciferase addition measured at 60 mins by bright glo luciferase refolding assay in presence of Hsp70/Hsp40/HOP relative to control; summary of the method: as §1
[3] = molecular target: Heat shock protein HSP 90-beta (Homo sapiens) (UniProt P08238); assay: Inhibition of Hsp90 (unknown origin) at 50 uM preincubated for 1 hr followed by denatured luciferase addition measured at 75 mins by bright glo luciferase refolding assay in presence of Hsp70/Hsp40/HOP relative to control; summary of the method: as §1
[4] = molecular target: Heat shock protein HSP 90-beta (Homo sapiens) (UniProt P08238); assay: Inhibition of Hsp90 (unknown origin) at 50 uM preincubated for 1 hr followed by denatured luciferase addition measured at 15 mins by bright glo luciferase refolding assay in presence of Hsp70/Hsp40/HOP relative to control; summary of the method: as §1
[5] = molecular target: Heat shock protein HSP 90-beta (Homo sapiens) (UniProt P08238); assay: Inhibition of Hsp90 (unknown origin) at 50 uM preincubated for 1 hr followed by denatured luciferase addition measured at 45 mins by bright glo luciferase refolding assay in presence of Hsp70/Hsp40/HOP relative to control; summary of the method: as §1
[6] = molecular target: Heat shock protein HSP 90-beta (Homo sapiens) (UniProt P08238); assay: Inhibition of Hsp90 (unknown origin) at 50 uM preincubated for 1 hr followed by denatured luciferase addition measured at 90 mins by bright glo luciferase refolding assay in presence of Hsp70/Hsp40/HOP relative to control; summary of the method: as §1
[7] = molecular target: Heat shock protein HSP 90-beta (Homo sapiens) (UniProt P08238); assay: Binding affinity to human Hsp90 assessed as inhibition of interaction with His/GST-tagged recombinant co-chaperone TOM70 at 10 uM preincubated for 1 hr followed by co-chaperone addition measured after 1 hr by Western blotting analysis
Summary of the method: (§2)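 Purified native hsp90 combined with purified TPR co-chaperone (FKBP51, FKBP52, HOP, Unc45, CHIP, Cyp40 or TOM70), with increasing compound, 0–10 μM; hsp90–co-chaperone binding measured across the range.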

[8] = molecular target: Heat shock protein HSP 90-beta (Homo sapiens) (UniProt P08238); assay: Binding affinity to human Hsp90 assessed as inhibition of interaction with His/GST-tagged recombinant co-chaperone CHIP at 10 uM preincubated for 1 hr followed by co-chaperone addition measured after 1 hr by Western blotting analysis; summary of the method: as §2
[9] = molecular target: T1, Heat shock protein HSP 90 (Oryctolagus cuniculus) (UniProt P11500); assay: Inhibition of Hsp90 in rabbit reticulocyte lysate at 50 uM measured at 60 mins by bright glo luciferase refolding assay relative to control
T1 sequence (whole entry): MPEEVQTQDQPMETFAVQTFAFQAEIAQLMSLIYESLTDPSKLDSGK
Summary of the method: (§3)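 Heat-denatured firefly luciferase incubated in rabbit reticulocyte lysate, the complete lysate system; compound at 50μM; refolding followed over time by luciferase activity relative to control; n=3, mean±SEM.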

[10] = molecular target: Heat shock protein HSP 90-beta (Homo sapiens) (UniProt P08238); assay: Inhibition of Hsp90 (unknown origin) at 50 uM preincubated for 1 hr followed by denatured luciferase addition measured at 120 mins by bright glo luciferase refolding assay in presence of Hsp70/Hsp40/HOP relative to control; summary of the method: as §1
[11] = molecular target: T1, Heat shock protein HSP 90 (Oryctolagus cuniculus); assay: Inhibition of Hsp90 in rabbit reticulocyte lysate at 50 uM measured at 30 mins by bright glo luciferase refolding assay relative to control; summary of the method: as §3
[12] = molecular target: Heat shock protein HSP 90-beta (Homo sapiens) (UniProt P08238); assay: Inhibition of Hsp90 in human HeLa cells assessed as downregulation of Hsp90 protein expression at 5 uM to 50 uM after 30 hours by Western blotting analysis relative to DMSO-treated control; type: cell-based
Summary of the method: (§4)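 HeLa cervical carcinoma cells treated at 5μM and 50μM; cell lysates probed for the heat shock response proteins hsp70, hsp90 and HSF1 by western blot, compared with DMSO.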

[13] = molecular target: Heat shock protein HSP 90-beta (Homo sapiens) (UniProt P08238); assay: Inhibition of Hsp90 in human HeLa cells assessed as downregulation of HSF1 protein expression at 5 uM to 50 uM after 30 hours by Western blotting analysis relative to DMSO-treated control; type: cell-based; summary of the method: as §4
[14] = molecular target: Heat shock protein HSP 90-beta (Homo sapiens) (UniProt P08238); assay: Inhibition of Hsp90 in human HeLa cells assessed as change in Hsp70 protein expression at 5 uM to 50 uM after 30 hours by Western blotting analysis; type: cell-based; summary of the method: as §4
[15] = molecular target: T1, Heat shock protein HSP 90 (Oryctolagus cuniculus); assay: Inhibition of Hsp90 in rabbit reticulocyte lysate at 50 uM measured at 45 mins by bright glo luciferase refolding assay relative to control; summary of the method: as §3
[16] = molecular target: T1, Heat shock protein HSP 90 (Oryctolagus cuniculus); assay: Inhibition of Hsp90 in rabbit reticulocyte lysate at 50 uM measured at 90 mins by bright glo luciferase refolding assay relative to control; summary of the method: as §3
[17] = molecular target: T1, Heat shock protein HSP 90 (Oryctolagus cuniculus); assay: Inhibition of Hsp90 in rabbit reticulocyte lysate at 50 uM measured at 15 mins by bright glo luciferase refolding assay relative to control; summary of the method: as §3
[18] = molecular target: Heat shock protein HSP 90-beta (Homo sapiens) (UniProt P08238); assay: Inhibition of Hsp90 in human HeLa cells assessed as downregulation of FKBP52 protein level at 50 uM after 30 hours by Western blotting analysis; type: cell-based
Summary of the method: (§5)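 HeLa cells treated at 5μM and 50μM; lysates western blotted for FKBP51, FKBP52 and glucocorticoid receptor; bands normalized to GAPDH and compared with DMSO control; n≥3, mean±SEM.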

[19] = molecular target: Heat shock protein HSP 90-beta (Homo sapiens) (UniProt P08238); assay: Inhibition of Hsp90 in human HeLa cells assessed as change in FKBP51 protein level at 50 uM after 30 hours by Western blotting analysis; type: cell-based; summary of the method: as §5
[20] = molecular target: Heat shock protein HSP 90-beta (Homo sapiens) (UniProt P08238); assay: Binding affinity to human Hsp90 assessed as inhibition of interaction with His/GST-tagged recombinant co-chaperone Cyp40 at 10 uM preincubated for 1 hr followed by co-chaperone addition measured after 1 hr by Western blotting analysis; summary of the method: as §2
[21] = molecular target: T1, Heat shock protein HSP 90 (Oryctolagus cuniculus); assay: Inhibition of Hsp90 in rabbit reticulocyte lysate at 50 uM measured at 75 mins by bright glo luciferase refolding assay relative to control; summary of the method: as §3
[22] = molecular target: Heat shock protein HSP 90-beta (Homo sapiens) (UniProt P08238); assay: Inhibition of Hsp90 (unknown origin) at 50 uM preincubated for 1 hr followed by denatured luciferase addition measured at 105 mins by bright glo luciferase refolding assay in presence of Hsp70/Hsp40/HOP relative to control; summary of the method: as §1
[23] = molecular target: Heat shock protein HSP 90-beta (Homo sapiens) (UniProt P08238); assay: Binding affinity to human Hsp90 assessed as inhibition of interaction with His/GST-tagged recombinant co-chaperone Unc45 up to 10 uM preincubated for 1 hr followed by co-chaperone addition measured after 1 hr by Western blotting analysis
Summary of the method: (§6)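 In vitro binding assay: pure native hsp90 combined with individual purified TPR co-chaperones (Unc45, CHIP, TOM70, Cyp40, FKBP51, FKBP52), with compound added in increasing amounts up to 5 or 10 μM. Co-chaperone–hsp90 association was scored against the compound-free condition.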

[24] = molecular target: Heat shock protein HSP 90-beta (Homo sapiens) (UniProt P08238); assay: Inhibition of Hsp90 in human HeLa cells assessed as downregulation of glucocorticoid receptor protein level at 40 uM after 30 hours by Western blotting analysis in presence of proteasome inhibitor MG-132; type: cell-based
[25] = molecular target: Heat shock protein HSP 90-beta (Homo sapiens) (UniProt P08238); assay: Inhibition of Hsp90 in human HeLa cells assessed as downregulation of FKBP51 protein level at 40 uM after 30 hours by Western blotting analysis in presence of proteasome inhibitor MG-132; type: cell-based
[26] = molecular target: Heat shock protein HSP 90-beta (Homo sapiens) (UniProt P08238); assay: Binding affinity to human Hsp90 assessed as inhibition of interaction with His/GST-tagged recombinant co-chaperone CYP40 up to 10 uM preincubated for 1 hr followed by co-chaperone addition measured after 1 hr by Western blotting analysis; summary of the method: as §6
[27] = molecular target: Heat shock protein HSP 90-beta (Homo sapiens) (UniProt P08238); assay: Binding affinity to human Hsp90 assessed as inhibition of interaction with His/GST-tagged recombinant co-chaperone CHIP up to 10 uM preincubated for 1 hr followed by co-chaperone addition measured after 1 hr by Western blotting analysis; summary of the method: as §6
[28] = molecular target: Heat shock protein HSP 90-beta (Homo sapiens) (UniProt P08238); assay: Binding affinity to human Hsp90 assessed as inhibition of interaction with His/GST-tagged recombinant co-chaperone TOM70 up to 10 uM preincubated for 1 hr followed by co-chaperone addition measured after 1 hr by Western blotting analysis; summary of the method: as §6
[29] = molecular target: Heat shock protein HSP 90-beta (Homo sapiens) (UniProt P08238); assay: Inhibition of Hsp90 (unknown origin) at 50 uM preincubated for 1 hr followed by denatured luciferase addition measured after 2 hrs by bright glo luciferase refolding assay in presence of Hsp70/Hsp40/HOP relative to control
Summary of the method: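 Purified refolding system: heat-denatured firefly luciferase incubated with 0.5 μM hsp90, 1 μM hsp70, 0.2 μM hsp40 and 0.1 μM HOP plus test agent (1 μM or 50 μM). Luciferase activity was followed over time up to 2 h and expressed relative to control. n=3, mean±SEM.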

[30] = molecular target: Heat shock protein HSP 90-beta (Homo sapiens) (UniProt P08238); assay: Binding affinity to human Hsp90 assessed as inhibition of interaction with His/GST-tagged recombinant co-chaperone FKBP51 up to 10 uM preincubated for 1 hr followed by co-chaperone addition measured after 1 hr by Western blotting analysis; summary of the method: as §6
[31] = molecular target: Heat shock protein HSP 90-beta (Homo sapiens) (UniProt P08238); assay: Inhibition of Hsp90 in human HeLa cells assessed as downregulation of FKBP52 protein level at 40 uM after 30 hours by Western blotting analysis in presence of proteasome inhibitor MG-132; type: cell-based
[32] = molecular target: Heat shock protein HSP 90-beta (Homo sapiens) (UniProt P08238); assay: Inhibition of human Hsp90 assessed as disruption of interaction with recombinant p23 up to 10 uM by Western blotting analysis

Heat shock protein HSP 90-beta (Homo sapiens), sequence (P08238 whole entry): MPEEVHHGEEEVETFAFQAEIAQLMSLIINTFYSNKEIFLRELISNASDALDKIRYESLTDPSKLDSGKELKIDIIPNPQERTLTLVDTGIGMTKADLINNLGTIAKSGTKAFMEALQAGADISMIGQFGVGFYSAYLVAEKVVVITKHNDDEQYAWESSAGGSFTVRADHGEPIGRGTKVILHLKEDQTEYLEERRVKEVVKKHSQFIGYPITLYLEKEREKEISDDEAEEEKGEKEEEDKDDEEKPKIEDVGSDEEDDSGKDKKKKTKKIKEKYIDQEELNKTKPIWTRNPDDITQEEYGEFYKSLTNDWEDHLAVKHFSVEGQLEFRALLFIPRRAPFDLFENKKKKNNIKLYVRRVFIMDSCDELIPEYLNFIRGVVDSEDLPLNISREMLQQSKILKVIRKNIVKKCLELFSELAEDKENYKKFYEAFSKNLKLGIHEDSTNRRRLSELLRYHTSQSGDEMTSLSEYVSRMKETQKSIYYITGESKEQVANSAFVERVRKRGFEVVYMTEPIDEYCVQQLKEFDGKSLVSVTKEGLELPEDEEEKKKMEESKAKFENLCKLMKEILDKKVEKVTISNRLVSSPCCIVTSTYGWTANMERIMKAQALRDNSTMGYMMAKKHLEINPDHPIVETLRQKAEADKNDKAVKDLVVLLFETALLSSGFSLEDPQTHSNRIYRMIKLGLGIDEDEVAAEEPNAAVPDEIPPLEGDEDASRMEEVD

SMILES	RLU [1]	RLU [2]	RLU [3]	RLU [4]	RLU [5]	RLU [6]	RLU [9]	RLU [10]	RLU [11]	inhibition [12]	inhibition [13]	inhibition [14]	RLU [15]	RLU [16]	RLU [17]	RLU [21]	RLU [22]	other results
CO[C@H]1[C@H](OC(=O)c2ccc(C)[nH]2)[C@H](O)[C@@H](Oc2ccc3c(O)c(NC(=O)c4c[nH]c(C(=O)Nc5c(O)c6ccc(O[C@H]7OC(C)(C)[C@@H](OC)[C@H](OC(=O)c8ccc(C)[nH]8)[C@@H]7O)c(C)c6oc5=O)c4C)c(=O)oc3c2C)OC1(C)C	565	497	540	519	498	520	19200	417	10600	50%	50%	Active	15500	25400	4670	22000	467	inhibition [7]: Active; inhibition [8]: Active; inhibition [18]: Active; inhibition [19]: Active; inhibition [20]: Active
CC(C)C[C@@H]1NC(=O)[C@H](C(C)C)N(C)C(=O)[C@@H](CC(C)C)NC(=O)[C@@H](Cc2ccccc2)NC(=O)[C@@H]([C@H](OCc2ccccc2)c2ccccc2)NC1=O (HELM PEPTIDE1{[O=C([C@H](N[*:1])[C@H](OCc1ccccc1)c1ccccc1)[*:2]].[dF].[dL].[meV].L}$PEPTIDE1,PEPTIDE1,1:R1-5:R2$$$V2.0)	4360	6340	7810	3800	5700	8670	21800	9190	10800	50%	50%	Active	16800	29600	5240	25300	8800	inhibition [23]: Active; inhibition [24]: Active; inhibition [25]: Active; inhibition [26]: Active; inhibition [27]: Active; inhibition [28]: Active; inhibition [29]: 55%; inhibition [30]: Active; inhibition [31]: Active; inhibition [32]: Active
